Measurements published in ChEMBL document CHEMBL2380296, “Structure-based design and optimization of 2-aminothiazole-4-carboxamide as a new class of CHK1 inhibitors” (Bioorg Med Chem Lett, 2013).

Tests used:
[1] = target: Alpha-1B adrenergic receptor (Homo sapiens) (UniProt P35368); assay: Inhibition of adrenergic alpha-1B receptor (unknown origin) at 1 ug/mL relative to control
[2] = Cmax in rat at 10 mg/kg, po; assay type: ADME, organism-based; set-up: dose 10 mg/kg, route oral; conditions: in vivo
[3] = target: Serine/threonine-protein kinase PLK3 (Homo sapiens, UniProt Q9H4B4); assay: Inhibition of human PLK3
[4] = Tmax in rat at 10 mg/kg, po; assay type: ADME, organism-based; set-up: dose 10 mg/kg, route oral; conditions: in vivo
[5] = target: Tyrosine-protein kinase Lck (Homo sapiens, UniProt P06239); assay: Inhibition of human LCK
[6] = target: Casein kinase I isoform delta (Homo sapiens, UniProt P48730); assay: Inhibition of human CSNK1D
hERG (KCNH2) [7] = target: T1, hERG (KCNH2) (Homo sapiens, UniProt Q12809); assay: Inhibition of human ERG transfected in CHO cells at 5 ug/mL by rubidium efflux assay relative to control; assay type: cell-based; conditions: CHO cells transfected with human ERG
[8] = target: Inhibitor of nuclear factor kappa-B kinase subunit beta (Homo sapiens, UniProt O14920); assay: Inhibition of human IKKB
[9] = target: Muscarinic acetylcholine receptor M4 (Homo sapiens) (UniProt P08173); assay: Inhibition of muscarinic M4 receptor (unknown origin) at 2 ug/mL relative to control
[10] = target: Vasopressin V1b receptor (Homo sapiens) (UniProt P47901); assay: Inhibition of vasopressin V1b receptor (unknown origin) at 2 ug/mL relative to control
[11] = target: Tyrosine-protein kinase JAK2 (Homo sapiens, UniProt O60674); assay: Inhibition of human JAK2
[12] = target: C-X-C chemokine receptor type 3 (Homo sapiens) (UniProt P49682); assay: Inhibition of CXCR3 (unknown origin) at 2 ug/mL relative to control
[13] = target: Serine/threonine-protein kinase 3 (Homo sapiens, UniProt Q13188); assay: Inhibition of human MST2
[14] = target: RAC-alpha serine/threonine-protein kinase (Homo sapiens, UniProt P31749); assay: Inhibition of human AKT1
[15] = target: Vasopressin V1a receptor (Homo sapiens) (UniProt P37288); assay: Inhibition of vasopressin V1a receptor (unknown origin) at 2 ug/mL relative to control
[16] = Plasma concentration in rat at 10 mg/kg, po measured at 1 hr; assay type: ADME, organism-based; set-up: dose 10 mg/kg, route oral
[17] = target: Cannabinoid receptor 2 (Homo sapiens) (UniProt P34972); assay: Inhibition of CB2 receptor (unknown origin) at 20 ug/mL relative to control
[18] = AUC in rat at 10 mg/kg, po; assay type: ADME, organism-based; set-up: dose 10 mg/kg, route oral; conditions: plasma
[19] = target: Interleukin-1 receptor-associated kinase 4 (Homo sapiens, UniProt Q9NWZ3); assay: Inhibition of human IRAK4
[20] = target: Muscarinic acetylcholine receptor M1 (Homo sapiens) (UniProt P11229); assay: Inhibition of muscarinic M1 receptor (unknown origin) at 2 ug/mL relative to control
[21] = target: Alpha-2A adrenergic receptor (Homo sapiens) (UniProt P08913); assay: Inhibition of adrenergic alpha-2A receptor (unknown origin) at 1 ug/mL relative to control
[22] = target: Serine/threonine-protein kinase Nek2 (Homo sapiens, UniProt P51955); assay: Inhibition of human NEK2
[23] = target: Protein kinase C alpha type (Homo sapiens, UniProt P17252); assay: Inhibition of human PKCA
[24] = target: Ribosomal protein S6 kinase alpha-3 (Homo sapiens, UniProt P51812); assay: Inhibition of human RSK2
[25] = target: Rho-associated protein kinase 2 (Homo sapiens, UniProt O75116); assay: Inhibition of human ROCK2
hERG (KCNH2) [26] = target: T1, hERG (KCNH2); assay: Inhibition of human ERG expressed in mouse L929 cells at 1 uM by IonWorks assay relative to control; assay type: cell-based; conditions: mouse L929 cells expressing human ERG
[27] = target: Calcium/calmodulin-dependent protein kinase type IV (Homo sapiens, UniProt Q16566); assay: Inhibition of human CAMK4
[28] = target: D(1A) dopamine receptor (Homo sapiens) (UniProt P21728); assay: Inhibition of dopamine D1 receptor (unknown origin) at 2 ug/mL relative to control
[29] = target: Oxytocin receptor (Homo sapiens) (UniProt P30559); assay: Inhibition of oxytocin receptor (unknown origin) at 2 ug/mL relative to control
[30] = target: Adenosine receptor A1 (Homo sapiens) (UniProt P30542); assay: Inhibition of adenosine A1 receptor (unknown origin) at 2 ug/mL relative to control
hERG (KCNH2) [31] = target: T1, hERG (KCNH2); assay: Inhibition of human ERG at 1 uM after 5 mins by voltage clamp assay relative to control
[32] = target: Muscarinic acetylcholine receptor M3 (Homo sapiens) (UniProt P20309); assay: Inhibition of muscarinic M3 receptor (unknown origin) at 2 ug/mL relative to control
[33] = Plasma concentration in rat at 10 mg/kg, po measured at 6 hrs; assay type: ADME, organism-based; set-up: dose 10 mg/kg, route oral
[34] = Plasma concentration in rat at 10 mg/kg, po measured at 2 hrs; assay type: ADME, organism-based; set-up: dose 10 mg/kg, route oral
[35] = target: Adenosine receptor A2a (Homo sapiens) (UniProt P29274); assay: Inhibition of adenosine A2A receptor (unknown origin) at 2 ug/mL relative to control
Cytochrome P450 3A4 [36] = target: T2, Cytochrome P450 3A4 (Homo sapiens, UniProt P08684); assay: Time-dependent inhibition of CYP3A4 in human liver microsomes using 6beta-hydroxylase as substrate incubated for 30 mins prior to substrate addition measured after 30 mins by LC-MS/MS analysis; assay type: ADME, Microsome
[37] = target: Vasopressin V2 receptor (Homo sapiens) (UniProt P30518); assay: Inhibition of vasopressin V2 receptor (unknown origin) at 2 ug/mL relative to control
[38] = target: Hepatocyte growth factor receptor (Homo sapiens, UniProt P08581); assay: Inhibition of human MET
[39] = target: Neuropeptide Y receptor type 5 (Homo sapiens) (UniProt Q15761); assay: Inhibition of NPYY5 receptor (unknown origin) at 2 ug/mL relative to control
[40] = target: Histamine H1 receptor (Homo sapiens) (UniProt P35367); assay: Inhibition of histamine H1 receptor (unknown origin) at 1 ug/mL relative to control
[41] = target: D(2) dopamine receptor (Homo sapiens) (UniProt P14416); assay: Inhibition of dopamine D2 receptor (unknown origin) at 2 ug/mL relative to control
hERG (KCNH2) [42] = target: T1, hERG (KCNH2); assay: Inhibition of human ERG expressed in mouse L929 cells at 10 uM by IonWorks assay relative to control; assay type: cell-based; conditions: mouse L929 cells expressing human ERG
Cytochrome P450 2C9 = Cytochrome P450 2C9 (Homo sapiens, UniProt P11712); assay: Time-dependent inhibition of CYP2C9 in human liver microsomes using tolbutamide as substrate incubated for 30 mins prior to substrate addition measured after 30 mins by LC-MS/MS analysis; assay type: ADME, Microsome
Cytochrome P450 3A4 [43] = target: T2, Cytochrome P450 3A4; assay: Inhibition of CYP3A4 in human liver microsomes using […] as substrate by LC-MS/MS analysis; assay type: ADME, Microsome
[44] = target: Cyclin-dependent kinase 2 (Homo sapiens, UniProt P24941); assay: Inhibition of human CDK2
In short: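 Biochemical kinase inhibition assay. Reported values are averages of duplicate or triplicate determinations, with a standard deviation of 10%.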

T1 sequence (Q12809 whole entry): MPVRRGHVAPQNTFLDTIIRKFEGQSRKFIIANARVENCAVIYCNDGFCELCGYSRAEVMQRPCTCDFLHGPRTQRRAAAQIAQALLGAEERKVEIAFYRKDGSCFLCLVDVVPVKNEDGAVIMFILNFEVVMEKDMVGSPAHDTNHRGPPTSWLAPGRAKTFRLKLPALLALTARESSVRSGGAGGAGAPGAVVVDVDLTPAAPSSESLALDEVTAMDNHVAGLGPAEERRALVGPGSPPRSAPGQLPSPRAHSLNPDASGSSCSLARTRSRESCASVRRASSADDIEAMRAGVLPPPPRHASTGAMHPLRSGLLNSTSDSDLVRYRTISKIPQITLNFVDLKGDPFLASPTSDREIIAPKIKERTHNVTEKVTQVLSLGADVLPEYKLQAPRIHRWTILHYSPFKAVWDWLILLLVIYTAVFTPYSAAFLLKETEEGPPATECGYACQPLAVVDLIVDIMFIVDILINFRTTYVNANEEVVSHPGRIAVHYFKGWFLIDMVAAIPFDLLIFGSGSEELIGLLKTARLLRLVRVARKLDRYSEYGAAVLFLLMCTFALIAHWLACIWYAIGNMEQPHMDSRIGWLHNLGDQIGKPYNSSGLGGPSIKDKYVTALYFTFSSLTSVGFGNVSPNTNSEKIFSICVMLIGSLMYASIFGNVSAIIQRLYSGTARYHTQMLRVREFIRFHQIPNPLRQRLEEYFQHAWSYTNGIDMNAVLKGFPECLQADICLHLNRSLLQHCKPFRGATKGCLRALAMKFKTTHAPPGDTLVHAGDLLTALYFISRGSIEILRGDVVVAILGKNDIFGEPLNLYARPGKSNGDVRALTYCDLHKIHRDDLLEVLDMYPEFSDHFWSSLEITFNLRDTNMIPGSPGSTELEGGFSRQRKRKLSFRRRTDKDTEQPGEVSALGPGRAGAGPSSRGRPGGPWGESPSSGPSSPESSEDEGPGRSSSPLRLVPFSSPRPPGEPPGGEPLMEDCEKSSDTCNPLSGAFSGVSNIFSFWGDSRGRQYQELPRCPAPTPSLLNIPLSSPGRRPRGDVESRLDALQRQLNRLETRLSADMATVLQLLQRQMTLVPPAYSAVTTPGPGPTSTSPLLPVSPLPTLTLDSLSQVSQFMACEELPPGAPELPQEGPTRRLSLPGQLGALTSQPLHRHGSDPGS
T2 sequence (P08684 whole entry): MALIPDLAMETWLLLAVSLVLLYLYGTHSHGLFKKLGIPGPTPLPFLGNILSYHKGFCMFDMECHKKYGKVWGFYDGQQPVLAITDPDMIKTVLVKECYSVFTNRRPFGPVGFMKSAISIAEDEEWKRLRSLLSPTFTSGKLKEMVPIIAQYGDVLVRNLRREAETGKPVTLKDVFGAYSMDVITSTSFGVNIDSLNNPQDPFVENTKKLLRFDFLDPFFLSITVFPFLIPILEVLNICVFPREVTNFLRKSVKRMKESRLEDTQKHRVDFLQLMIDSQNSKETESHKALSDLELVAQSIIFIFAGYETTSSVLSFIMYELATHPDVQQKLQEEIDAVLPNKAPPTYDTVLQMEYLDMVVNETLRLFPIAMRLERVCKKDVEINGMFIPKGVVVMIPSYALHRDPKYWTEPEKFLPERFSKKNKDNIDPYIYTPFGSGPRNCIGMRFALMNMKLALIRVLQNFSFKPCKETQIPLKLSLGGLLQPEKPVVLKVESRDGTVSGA
C-X-C chemokine receptor type 3 (Homo sapiens), sequence (P49682 whole entry): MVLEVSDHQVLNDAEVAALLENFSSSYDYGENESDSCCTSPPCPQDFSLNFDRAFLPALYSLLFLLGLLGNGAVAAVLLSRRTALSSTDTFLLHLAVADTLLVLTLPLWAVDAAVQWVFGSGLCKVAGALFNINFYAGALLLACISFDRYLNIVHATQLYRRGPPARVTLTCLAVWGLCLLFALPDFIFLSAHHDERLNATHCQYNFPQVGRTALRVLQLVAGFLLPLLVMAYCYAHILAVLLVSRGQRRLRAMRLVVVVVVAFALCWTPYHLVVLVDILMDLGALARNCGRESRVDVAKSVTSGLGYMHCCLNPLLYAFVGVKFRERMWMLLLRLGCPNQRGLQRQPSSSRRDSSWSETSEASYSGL
Calcium/calmodulin-dependent protein kinase type IV, sequence (Q16566 whole entry): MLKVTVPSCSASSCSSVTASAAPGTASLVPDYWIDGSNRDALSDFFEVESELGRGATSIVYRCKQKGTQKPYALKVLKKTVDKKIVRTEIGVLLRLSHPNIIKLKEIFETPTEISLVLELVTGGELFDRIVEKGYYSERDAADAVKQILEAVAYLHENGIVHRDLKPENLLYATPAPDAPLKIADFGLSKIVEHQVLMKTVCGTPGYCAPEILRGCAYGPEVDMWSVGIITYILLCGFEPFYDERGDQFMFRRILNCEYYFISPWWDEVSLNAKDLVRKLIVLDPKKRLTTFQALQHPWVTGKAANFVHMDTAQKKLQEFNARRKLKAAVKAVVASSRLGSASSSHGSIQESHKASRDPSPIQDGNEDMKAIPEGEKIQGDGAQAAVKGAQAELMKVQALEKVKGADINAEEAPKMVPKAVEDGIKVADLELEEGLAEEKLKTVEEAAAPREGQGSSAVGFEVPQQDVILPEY
Serine/threonine-protein kinase PLK3, sequence (Q9H4B4 whole entry): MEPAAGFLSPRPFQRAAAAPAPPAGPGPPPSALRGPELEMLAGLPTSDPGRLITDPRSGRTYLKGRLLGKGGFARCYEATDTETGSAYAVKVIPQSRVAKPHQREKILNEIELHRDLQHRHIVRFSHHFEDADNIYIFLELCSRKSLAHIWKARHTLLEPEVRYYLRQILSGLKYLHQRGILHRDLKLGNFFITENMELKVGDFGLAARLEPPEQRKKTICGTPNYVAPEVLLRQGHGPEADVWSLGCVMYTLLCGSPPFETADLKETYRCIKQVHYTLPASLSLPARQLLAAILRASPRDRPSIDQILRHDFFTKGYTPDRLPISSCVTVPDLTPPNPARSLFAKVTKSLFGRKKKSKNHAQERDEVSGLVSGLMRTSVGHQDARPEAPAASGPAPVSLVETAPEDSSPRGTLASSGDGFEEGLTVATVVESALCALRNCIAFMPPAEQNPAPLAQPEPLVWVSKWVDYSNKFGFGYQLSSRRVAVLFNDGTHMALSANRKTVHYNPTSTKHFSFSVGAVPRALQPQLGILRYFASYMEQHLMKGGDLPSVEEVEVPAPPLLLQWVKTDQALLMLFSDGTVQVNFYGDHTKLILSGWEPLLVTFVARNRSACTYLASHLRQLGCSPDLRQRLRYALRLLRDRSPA
Tyrosine-protein kinase JAK2, sequence (O60674 whole entry): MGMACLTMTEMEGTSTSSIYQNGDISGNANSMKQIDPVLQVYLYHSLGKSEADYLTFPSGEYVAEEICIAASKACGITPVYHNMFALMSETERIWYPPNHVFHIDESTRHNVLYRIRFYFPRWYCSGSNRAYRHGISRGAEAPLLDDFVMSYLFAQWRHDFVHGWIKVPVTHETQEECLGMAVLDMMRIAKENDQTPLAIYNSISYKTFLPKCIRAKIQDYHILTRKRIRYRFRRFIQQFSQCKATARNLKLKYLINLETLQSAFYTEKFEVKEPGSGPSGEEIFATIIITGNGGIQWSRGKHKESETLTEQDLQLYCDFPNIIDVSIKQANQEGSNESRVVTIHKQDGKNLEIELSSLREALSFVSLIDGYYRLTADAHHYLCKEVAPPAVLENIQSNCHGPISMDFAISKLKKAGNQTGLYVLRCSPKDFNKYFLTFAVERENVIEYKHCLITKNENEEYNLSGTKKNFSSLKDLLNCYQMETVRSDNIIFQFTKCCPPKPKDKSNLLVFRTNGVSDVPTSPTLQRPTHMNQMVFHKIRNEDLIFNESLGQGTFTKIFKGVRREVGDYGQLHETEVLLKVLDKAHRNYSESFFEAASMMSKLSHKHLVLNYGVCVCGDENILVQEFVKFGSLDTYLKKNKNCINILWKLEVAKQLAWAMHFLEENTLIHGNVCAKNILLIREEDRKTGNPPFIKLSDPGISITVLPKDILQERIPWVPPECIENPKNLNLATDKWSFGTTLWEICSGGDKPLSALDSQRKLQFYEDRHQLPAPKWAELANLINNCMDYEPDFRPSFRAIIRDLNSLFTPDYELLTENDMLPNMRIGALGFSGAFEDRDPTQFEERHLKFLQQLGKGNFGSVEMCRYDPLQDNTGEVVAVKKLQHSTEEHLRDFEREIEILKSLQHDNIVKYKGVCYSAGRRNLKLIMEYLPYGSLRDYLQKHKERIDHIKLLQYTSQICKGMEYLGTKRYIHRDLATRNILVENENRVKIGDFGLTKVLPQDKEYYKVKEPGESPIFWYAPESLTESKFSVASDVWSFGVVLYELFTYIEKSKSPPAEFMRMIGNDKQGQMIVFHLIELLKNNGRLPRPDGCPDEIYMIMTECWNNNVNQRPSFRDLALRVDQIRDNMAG
Muscarinic acetylcholine receptor M4 (Homo sapiens), sequence (P08173 whole entry): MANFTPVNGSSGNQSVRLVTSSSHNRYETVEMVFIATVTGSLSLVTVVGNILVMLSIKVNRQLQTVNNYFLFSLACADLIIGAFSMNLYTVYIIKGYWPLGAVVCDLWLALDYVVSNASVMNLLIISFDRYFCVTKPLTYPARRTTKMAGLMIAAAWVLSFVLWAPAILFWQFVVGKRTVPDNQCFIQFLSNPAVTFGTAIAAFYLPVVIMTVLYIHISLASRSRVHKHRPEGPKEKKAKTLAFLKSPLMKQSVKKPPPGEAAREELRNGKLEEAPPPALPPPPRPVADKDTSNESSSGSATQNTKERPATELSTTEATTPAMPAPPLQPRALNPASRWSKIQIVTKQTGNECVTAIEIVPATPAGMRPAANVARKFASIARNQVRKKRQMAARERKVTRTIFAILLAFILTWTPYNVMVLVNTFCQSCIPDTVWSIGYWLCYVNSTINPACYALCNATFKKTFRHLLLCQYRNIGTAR

inhibition [1]: 21.8%
Cmax [2]: 600 nM
IC50 [3]: > 30 µM
Tmax [4]: 6 h
IC50 [5]: > 30 µM
IC50 [6]: > 30 µM
IC50 [8]: > 30 µM
inhibition [9]: 14.1%
inhibition [10]: 6.1%
IC50 [11]: 21 µM
inhibition [12]: 8%
IC50 [13]: 2100 nM
IC50 [14]: 4.8 µM
inhibition [15]: 10.9%
concentration at 1 h [16]: 57 ng/mL
inhibition [17]: 25.1%
AUC [18]: 7.2 µM·h
IC50 [19]: 1100 nM
inhibition [20]: 43.8%
inhibition [21]: 16.1%
IC50 [22]: 9.5 µM
IC50 [23]: > 30 µM
IC50 [24]: 1300 nM
IC50 [25]: 6.8 µM
IC50 [27]: 26 µM
inhibition [28]: 2.8%
inhibition [29]: 25.7%
inhibition [30]: -3.2%
inhibition [32]: 10.1%
concentration at 6 h [33]: 252 ng/mL
concentration at 2 h [34]: 150 ng/mL
inhibition [35]: -5.8%
IC50 (Cytochrome P450 3A4 [36]): > 30 µM
inhibition [37]: 20.4%
IC50 [38]: > 30 µM
inhibition [39]: 13.2%
inhibition [40]: 21%
inhibition [41]: 16.9%
IC50 (Cytochrome P450 2C9): > 30 µM
IC50 (Cytochrome P450 3A4 [43]): > 30 µM
IC50 [44]: > 30 µM
SMILES: COc1ccc2c(c1)C(=O)N(c1nc(C(=O)Nc3cnccc3N3CCNCC3)cs1)C2
inhibition at 5 ug/mL (hERG (KCNH2) [7]): 65%
inhibition at 1 µM (hERG (KCNH2) [26]): 4%
inhibition at 5 min, 1 µM (hERG (KCNH2) [31]): 82%
inhibition at 10 µM (hERG (KCNH2) [42]): 42%
